“Also recorded” adds a separate entry of the source.
Tests used:
TYK2 = TYK2 (Homo sapiens, UniProt P29597); test: Inhibition of catalytic domain activity, TYK2; format: biochemical
Summary of the method: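 Z′-LYTE biochemical kinase assay run by the vendor per manufacturer's protocol. Each kinase plate carried 0%/100% phosphorylation and 0%/100% inhibition controls. Development-reaction and compound-fluorescence interference controls at each compound concentration. n = 1 per kinase.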

LRRK2 = LRRK2 (Homo sapiens, UniProt Q5S007); test: IC50 for kinases of potential cross-over; format: biochemical
TXK = TXK (Homo sapiens, UniProt P42681); test: IC50 for kinases of potential cross-over; format: biochemical
Chain of TXK (P42681 whole entry): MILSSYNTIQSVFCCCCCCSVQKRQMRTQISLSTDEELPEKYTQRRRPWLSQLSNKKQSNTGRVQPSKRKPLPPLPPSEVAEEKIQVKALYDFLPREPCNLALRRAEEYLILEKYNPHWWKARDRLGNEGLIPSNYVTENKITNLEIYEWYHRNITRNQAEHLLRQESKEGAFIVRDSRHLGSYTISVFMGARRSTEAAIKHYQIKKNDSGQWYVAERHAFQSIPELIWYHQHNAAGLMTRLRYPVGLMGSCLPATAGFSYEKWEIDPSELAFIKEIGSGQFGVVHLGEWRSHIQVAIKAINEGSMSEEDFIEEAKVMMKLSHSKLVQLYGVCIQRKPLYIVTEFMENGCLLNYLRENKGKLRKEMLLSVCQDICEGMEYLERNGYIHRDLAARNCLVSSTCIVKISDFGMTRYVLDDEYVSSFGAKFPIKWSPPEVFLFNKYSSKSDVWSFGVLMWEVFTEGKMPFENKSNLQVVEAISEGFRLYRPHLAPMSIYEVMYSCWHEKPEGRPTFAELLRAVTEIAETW

[1] = Metabolic stability in liver microsomes; format: in vitro ADME; details: human
Summary of the method: (§1)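 Test compound from 1 mM DMSO solution preincubated 5 min with dog, human, monkey, rat or minipig liver microsomes. NADPH (10 mM) then added. Reactions stopped at 0, 5, 15 and 30 min with 0.05% formic acid in acetonitrile containing loperamide internal standard. Supernatants analysed by LC-MS/MS; n = 1 per microsome species.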

BTK = BTK (Homo sapiens, UniProt Q06187); test: IC50 for kinases of potential cross-over; format: biochemical
Chain of BTK (Q06187 whole entry): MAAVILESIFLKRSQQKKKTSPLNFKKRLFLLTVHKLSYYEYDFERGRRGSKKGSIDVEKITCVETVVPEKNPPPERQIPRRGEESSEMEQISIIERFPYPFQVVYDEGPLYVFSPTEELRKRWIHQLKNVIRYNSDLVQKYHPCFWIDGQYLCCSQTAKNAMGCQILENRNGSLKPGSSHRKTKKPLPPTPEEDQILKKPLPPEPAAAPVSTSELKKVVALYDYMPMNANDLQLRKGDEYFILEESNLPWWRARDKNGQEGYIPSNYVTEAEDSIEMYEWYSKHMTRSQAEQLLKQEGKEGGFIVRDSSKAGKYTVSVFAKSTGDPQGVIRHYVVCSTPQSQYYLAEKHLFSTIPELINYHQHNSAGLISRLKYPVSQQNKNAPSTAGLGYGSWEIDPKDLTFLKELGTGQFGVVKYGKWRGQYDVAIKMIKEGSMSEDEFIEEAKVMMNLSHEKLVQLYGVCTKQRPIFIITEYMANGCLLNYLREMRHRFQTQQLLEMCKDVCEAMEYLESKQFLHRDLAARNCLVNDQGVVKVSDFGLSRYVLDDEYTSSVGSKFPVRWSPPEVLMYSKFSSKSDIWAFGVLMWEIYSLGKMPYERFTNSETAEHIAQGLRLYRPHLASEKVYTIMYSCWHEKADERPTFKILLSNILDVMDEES

[2] = 28-day minipig repeat exposure study: toxicokinetics; format: in vivo; details: for concentration at 0 h / concentration at 0.5 h / concentration at 1 h / concentration at 2 h / concentration at 4 h / concentration at 8 h / concentration at 12 h / concentration at 24 h: both, plasma, topical; for concentration in the skin: terminal sacrifice (day 28)
Summary of the method: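 Topical solution applied to minipigs once daily for 28 days at 0, 40, 80 or 160 mg/day, left on skin 20–22 h, then wiped with moist towel. Jugular blood collected days 1 and 28, pre-dose and ~0.5, 1, 2, 4, 8, 12, 22 h after application, after IM acepromazine 0.2–0.4 mg/kg. Pigs nonfasted; K2 EDTA plasma; validated LC-MS/MS.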

RSK2 = RSK2 (Homo sapiens, UniProt P51812); test: IC50 for kinases of potential cross-over; format: biochemical
[3] = 7-day minipig study: plasma pharmacokinetics; format: in vivo
[4] = Metabolic stability in liver microsomes; format: in vitro ADME; details: dog
Summary of the method: as §1

MARK1 = MARK1 (Homo sapiens, UniProt Q9P0L2); test: IC50 for kinases of potential cross-over; format: biochemical
Chain of MARK1 (Q9P0L2 whole entry): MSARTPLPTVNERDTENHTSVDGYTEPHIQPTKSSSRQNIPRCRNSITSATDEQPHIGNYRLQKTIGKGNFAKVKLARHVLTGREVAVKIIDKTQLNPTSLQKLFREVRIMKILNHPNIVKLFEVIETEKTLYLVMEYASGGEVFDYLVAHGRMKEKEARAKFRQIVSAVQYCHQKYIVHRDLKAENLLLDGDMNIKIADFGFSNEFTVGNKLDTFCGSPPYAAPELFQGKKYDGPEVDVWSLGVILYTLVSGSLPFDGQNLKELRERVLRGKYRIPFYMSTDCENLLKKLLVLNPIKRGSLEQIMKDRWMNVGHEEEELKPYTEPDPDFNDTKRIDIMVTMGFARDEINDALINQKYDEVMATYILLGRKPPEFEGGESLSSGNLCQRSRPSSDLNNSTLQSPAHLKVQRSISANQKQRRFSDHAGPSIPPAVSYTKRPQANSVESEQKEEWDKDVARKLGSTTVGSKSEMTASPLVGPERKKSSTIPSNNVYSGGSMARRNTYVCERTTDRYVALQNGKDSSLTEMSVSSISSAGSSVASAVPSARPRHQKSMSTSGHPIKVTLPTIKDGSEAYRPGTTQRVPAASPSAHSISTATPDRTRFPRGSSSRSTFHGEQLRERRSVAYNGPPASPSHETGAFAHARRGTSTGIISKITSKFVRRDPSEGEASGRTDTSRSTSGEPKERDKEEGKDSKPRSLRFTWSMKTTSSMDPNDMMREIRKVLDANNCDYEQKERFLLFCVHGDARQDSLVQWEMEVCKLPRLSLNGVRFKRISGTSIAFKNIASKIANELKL

[5] = system: moderate or severe atopic dermatitis; test: Phase 2a study ATI-1777-AD-201: efficacy; format: in vivo, human
Summary of the method: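 Randomized 1:1, double-blind, vehicle-controlled, 14 US sites; stratified by severity. Adults 18–65 with moderate/severe AD (IGA 3–4, 3–20% BSA). Up to 8 ml 2.0% w/w solution or vehicle applied twice daily for 28 days, 2-week follow-up. mEASI, IGA, BSA assessed days 8, 15, 28; PP-NRS tracked. MMRM, 1-sided tests, full analysis set (23 vs 25).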

minipig [6] = test: 28-day minipig repeat exposure study: toxicology; format: in vivo; details: topical solution daily for 28 days, 0, 40, 80 and 160 mg/day
Summary of the method: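 GLP repeat-dose dermal study in minipigs. Topical solution given daily for 28 days at 0, 40, 80 and 160 mg/day. Left on skin 20–22 h each day, then the site was wiped clean with a moist towel. Dermal tolerability and toxicokinetics assessed.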

HPK1 (MAP4K1) = HPK1 (MAP4K1) (Homo sapiens, UniProt Q92918); test: IC50 for kinases of potential cross-over; format: biochemical
Chain of HPK1 (MAP4K1) (Q92918 whole entry): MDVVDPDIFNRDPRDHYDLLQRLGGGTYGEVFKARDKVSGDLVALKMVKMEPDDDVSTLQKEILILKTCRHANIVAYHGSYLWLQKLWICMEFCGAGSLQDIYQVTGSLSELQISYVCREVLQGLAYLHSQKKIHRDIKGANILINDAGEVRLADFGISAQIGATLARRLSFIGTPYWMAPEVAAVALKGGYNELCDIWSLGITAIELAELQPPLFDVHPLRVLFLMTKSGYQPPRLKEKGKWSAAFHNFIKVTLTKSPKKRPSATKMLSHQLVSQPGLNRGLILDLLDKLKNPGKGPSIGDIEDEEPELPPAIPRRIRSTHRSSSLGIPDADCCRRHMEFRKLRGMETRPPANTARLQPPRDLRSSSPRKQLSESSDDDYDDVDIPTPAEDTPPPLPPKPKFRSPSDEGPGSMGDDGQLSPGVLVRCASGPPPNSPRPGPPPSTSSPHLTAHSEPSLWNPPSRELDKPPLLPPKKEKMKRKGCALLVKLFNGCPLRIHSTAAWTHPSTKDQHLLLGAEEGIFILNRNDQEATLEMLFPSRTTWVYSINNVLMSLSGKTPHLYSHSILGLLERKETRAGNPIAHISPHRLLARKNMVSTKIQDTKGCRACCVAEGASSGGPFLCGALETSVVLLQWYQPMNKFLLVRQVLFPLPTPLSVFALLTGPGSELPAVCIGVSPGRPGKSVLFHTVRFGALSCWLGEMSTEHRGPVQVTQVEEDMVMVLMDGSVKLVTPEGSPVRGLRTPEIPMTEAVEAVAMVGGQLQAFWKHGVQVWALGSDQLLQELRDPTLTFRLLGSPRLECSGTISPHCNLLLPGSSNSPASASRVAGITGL

[7] = Phase 2a study ATI-1777-AD-201: plasma pharmacokinetics; format: in vivo, human
Summary of the method: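 Participants with moderate/severe AD applied 2% topical solution twice daily for 4 weeks. Plasma test compound measured by sparse sampling, 8 samples per participant. Concentrations expressed relative to the Jak1/3 IC50.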

MKNK1/MNK1 = MKNK1/MNK1 (Homo sapiens, UniProt Q9BUB5); test: IC50 for kinases of potential cross-over; format: biochemical
Chain of MKNK1/MNK1 (Q9BUB5 whole entry): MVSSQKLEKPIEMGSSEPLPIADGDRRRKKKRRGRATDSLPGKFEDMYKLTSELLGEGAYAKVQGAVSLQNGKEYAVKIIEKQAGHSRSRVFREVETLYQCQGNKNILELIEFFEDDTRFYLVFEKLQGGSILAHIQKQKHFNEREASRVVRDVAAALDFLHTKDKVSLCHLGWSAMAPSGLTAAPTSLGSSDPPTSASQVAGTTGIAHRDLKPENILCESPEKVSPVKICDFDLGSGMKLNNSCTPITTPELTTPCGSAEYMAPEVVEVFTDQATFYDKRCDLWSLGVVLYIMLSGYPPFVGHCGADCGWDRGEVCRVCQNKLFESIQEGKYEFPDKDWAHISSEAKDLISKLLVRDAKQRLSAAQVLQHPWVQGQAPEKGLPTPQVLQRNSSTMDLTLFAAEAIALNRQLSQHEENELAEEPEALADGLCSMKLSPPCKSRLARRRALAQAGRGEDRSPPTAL

CYP2C19 = CYP2C19 (Homo sapiens, UniProt P33261); test: Cytochrome P450 phenotyping; format: in vitro ADME; details: recombinant human CYP2C19; with NADPH; 60 minutes; n = 1
minipig [8] = test: 7-day minipig study: dermal tolerability; format: in vivo; details: 2% solution applied to the skin for 7 consecutive days
Summary of the method: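 Each minipig (1 male, 1 female) received topical test compound and matching placebo formulations once daily on designated skin areas. Animals were checked daily for clinical signs. Application sites were scored for dermal irritation by a modified Draize procedure.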

FLT4 (VEGFR3) = FLT4 (VEGFR3) (Homo sapiens, UniProt P35916); test: IC50 for kinases of potential cross-over; format: biochemical
Chain of FLT4 (VEGFR3) (P35916 25-1363): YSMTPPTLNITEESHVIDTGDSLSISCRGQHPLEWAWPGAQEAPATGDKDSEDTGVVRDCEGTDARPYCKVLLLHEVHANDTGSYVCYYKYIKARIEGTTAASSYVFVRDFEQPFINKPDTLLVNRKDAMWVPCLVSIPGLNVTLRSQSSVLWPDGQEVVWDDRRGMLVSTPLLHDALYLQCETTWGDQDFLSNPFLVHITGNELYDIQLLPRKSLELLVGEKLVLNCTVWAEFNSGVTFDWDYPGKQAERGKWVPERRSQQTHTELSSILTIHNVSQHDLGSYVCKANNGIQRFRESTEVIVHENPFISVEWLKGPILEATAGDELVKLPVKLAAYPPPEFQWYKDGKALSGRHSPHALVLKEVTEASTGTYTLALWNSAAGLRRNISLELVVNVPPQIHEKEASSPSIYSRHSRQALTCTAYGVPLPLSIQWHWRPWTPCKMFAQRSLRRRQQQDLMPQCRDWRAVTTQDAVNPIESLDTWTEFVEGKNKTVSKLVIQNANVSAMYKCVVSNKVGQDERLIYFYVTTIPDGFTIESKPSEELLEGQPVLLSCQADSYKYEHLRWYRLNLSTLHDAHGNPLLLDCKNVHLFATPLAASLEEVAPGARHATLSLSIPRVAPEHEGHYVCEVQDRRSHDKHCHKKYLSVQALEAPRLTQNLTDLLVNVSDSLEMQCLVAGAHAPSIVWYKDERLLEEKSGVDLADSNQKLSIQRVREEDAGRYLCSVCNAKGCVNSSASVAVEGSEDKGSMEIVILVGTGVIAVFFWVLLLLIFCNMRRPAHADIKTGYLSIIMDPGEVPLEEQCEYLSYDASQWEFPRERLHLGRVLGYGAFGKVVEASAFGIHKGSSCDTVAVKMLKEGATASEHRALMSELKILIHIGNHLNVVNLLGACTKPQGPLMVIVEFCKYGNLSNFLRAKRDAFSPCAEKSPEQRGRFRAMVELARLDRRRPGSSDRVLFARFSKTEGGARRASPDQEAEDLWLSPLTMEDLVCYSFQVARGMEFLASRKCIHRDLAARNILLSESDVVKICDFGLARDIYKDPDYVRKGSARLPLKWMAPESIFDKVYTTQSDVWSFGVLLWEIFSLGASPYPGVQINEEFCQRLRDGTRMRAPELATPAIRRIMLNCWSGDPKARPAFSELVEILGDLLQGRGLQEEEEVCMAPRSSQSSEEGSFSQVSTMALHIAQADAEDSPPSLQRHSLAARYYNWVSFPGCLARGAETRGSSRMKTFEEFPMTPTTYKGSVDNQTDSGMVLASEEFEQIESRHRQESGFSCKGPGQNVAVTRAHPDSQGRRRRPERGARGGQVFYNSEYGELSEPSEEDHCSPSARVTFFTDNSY

[9] = male, plasma, topical, 160 mg/day
[10] = day 28, 2% topical solution twice daily, n = 23

Chain of TYK2 (P29597 897-1176 limits assumed): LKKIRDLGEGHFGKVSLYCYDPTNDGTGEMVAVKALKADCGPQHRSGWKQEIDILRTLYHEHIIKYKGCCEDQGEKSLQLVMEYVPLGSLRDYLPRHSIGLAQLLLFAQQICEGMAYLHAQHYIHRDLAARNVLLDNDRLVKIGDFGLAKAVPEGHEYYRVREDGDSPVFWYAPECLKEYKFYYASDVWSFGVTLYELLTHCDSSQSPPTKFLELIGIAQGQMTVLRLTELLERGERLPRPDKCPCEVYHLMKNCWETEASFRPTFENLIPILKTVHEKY

## CCOC(=O)c1cnc2[nH]ccc2c1N[C@@H]1CCCN(C(=O)CC#N)C1 [ATI-1777, ethyl (R)-4-((1-(2-cyanoacetyl)piperidin-3-yl)amino)-1H-pyrrolo[2,3-b]pyridine-5-carboxylate]
TYK2
  IC50: 19 nM
LRRK2
  IC50: 48 nM
LRRK2; LRRK2 vs Jak1 (= 1)
  Fold Selectivity: 32 fold
TXK
  IC50: 351 nM
TXK; TXK vs Jak1 (= 1)
  Fold Selectivity: 234 fold
[1]
  CLint scaled: 200 mL/min/kg
  microsomal CLint: 74 µL/min/mg
[1]; T1/2, Study 1, n = 1
  half-life: 8.71 min
[1]; T1/2, Study 2, n = 1
  half-life: 19 min
BTK
  IC50: 210 nM
BTK; BTK vs Jak1 (= 1)
  Fold Selectivity: 140 fold
[2]; 160 mg group, day 28, all pigs
  quantifiable plasma concentrations: < 6.26 ng/mL
[2]; 40 and 80 mg/day, days 1 and 28, nonquantifiable in most pigs
  plasma concentrations when quantifiable: ≤ 4.94 ng/mL
[2]; 40 mg/day
  concentration at 0 h: 0.34 ng/mL
  concentration at 0.5 h: 0.143 ng/mL
  concentration at 1 h: 0.0685 ng/mL
  concentration at 2 h: 0.108 ng/mL
  concentration at 4 h: 0.121 ng/mL
  concentration at 8 h: 0 ng/mL
  concentration at 12 h: 0 ng/mL
  concentration at 24 h: 0 ng/mL
[2]; 80 mg/day
  concentration at 0 h: 0.118 ng/mL
  concentration at 0.5 h: 0.647 ng/mL
  concentration at 1 h: 0.0995 ng/mL
  concentration at 2 h: 0.197 ng/mL
  concentration at 4 h: 0.193 ng/mL
  concentration at 8 h: 0.173 ng/mL
  concentration at 12 h: 0.823 ng/mL
  concentration at 24 h: 0 ng/mL
[2]; 160 mg/day
  concentration at 0 h: 1.82 ng/mL
  concentration at 0.5 h: 0.479 ng/mL
  concentration at 1 h: 1.14 ng/mL
  concentration at 2 h: 1.12 ng/mL
  concentration at 4 h: 0.755 ng/mL
  concentration at 8 h: 0.684 ng/mL
  concentration at 12 h: 1.02 ng/mL
  concentration at 24 h: 0.0569 ng/mL
[2]; females
  concentration in the skin: ≥ 1960 ng/g
[2]; males
  concentration in the skin: ≥ 4280 ng/g
RSK2
  IC50: 1050 nM
RSK2; RSK2 vs Jak1 (= 1)
  Fold Selectivity: 700 fold
[3]; 2% solution, 7 consecutive days, LLOQ = 0.5 ng/ml, at most time points
  systemic exposure: unquantifiable
[3]; [9]
  concentration at 0 h: 0 ng/mL
  concentration at 1 h: 0 ng/mL
  concentration at 2 h: 0.387 ng/mL
  concentration at 4 h: 0.221 ng/mL
  concentration at 8 h: 0.391 ng/mL
  concentration at 12 h: 0 ng/mL
  concentration at 24 h: 0 ng/mL
[4]
  CLint scaled: 198 mL/min/kg
  microsomal CLint: 46 µL/min/mg
[4]; T1/2, Study 1, n = 1
  half-life: 17.4 min
[4]; T1/2, Study 2, n = 1
  half-life: 30 min
MARK1
  IC50: 1250 nM
MARK1; MARK1 vs Jak1 (= 1)
  Fold Selectivity: 833 fold
[5]; SE = 0.548, P = .060 vs vehicle
  least squared means change from baseline of PP-NRS score: −2.92
[5]; day 8
  BSA affected by AD, change from baseline: −1.55%
[5]; day 15
  BSA affected by AD, change from baseline: −3.33%
[5]; [10]
  participants achieving a 50% reduction in mEASI: 91.3%
  participants achieving a 75% reduction in mEASI: 65.2%
[5]; day 28, P < .001 vs vehicle
  BSA affected by AD, change from baseline: −5.59%
[5]; day 28, mixed model for repeated measures without imputation, SE = 5.943
  percentage reduction from baseline in mEASI score: 78.46%
[5]; end of treatment period (day 28), P = .131 vs vehicle, n = 23
  participants achieving an IGA score of 0 or 1 with ≥2 point improvement: 39.1%
Minipig [6]
  ATI-1777–related effects / adverse effects: No ATI-1777–related effects were noted at any dose; also recorded: did not present any adverse effects
HPK1 (MAP4K1)
  IC50: 285 nM
HPK1 (MAP4K1); HPK1 (MAP4K1) vs Jak1 (= 1)
  Fold Selectivity: 190 fold
[7]; IC50 45 ng/ml
  all plasma concentrations relative to IC50 for Jak1/3: less than half of the IC50
[7]; all plasma concentrations
  plasma concentrations relative to inhibitory concentrations for Jak1/2: below IC10
[7]; each timepoint, IC50 45 ng/ml
  mean plasma concentration as percentage of the IC50 for Jak1/3: < 5%
[7]; in vivo
  participants with samples with concentrations >10% of the IC50 for Jak1/3: Three
MKNK1/MNK1
  IC50: 584 nM
MKNK1/MNK1; MKNK1/MNK1 vs Jak1 (= 1)
  Fold Selectivity: 389 fold
CYP2C19
  Percentage Remaining: 75.5%
Minipig [8]
  clinical observations and clinical pathology parameters: no adverse clinical observations or changes in clinical pathology parameters
FLT4 (VEGFR3)
  IC50: 113 nM
FLT4 (VEGFR3); FLT4 (VEGFR3) vs Jak1 (= 1)
  Fold Selectivity: 75 fold
